Measurements as given in ChEMBL document CHEMBL1141138, “A novel immunostimulator, N-[alpha-O-benzyl-N-(acetylmuramyl)-L-alanyl-D-isoglutaminyl]-N6-trans-(m-nitrocinnamoyl)-L-lysine, and its adjuvancy on the hepatitis B surface antigen” (J Med Chem, 2005).
Several values for one entry are separate records, joined by “and”; a condition that tells them apart may be missing. Equal values may be shown once.

What was measured:
Mus musculus [1] = assay: Effect (10 mg/kg/day*7 days, i.v.) on cyclophosphamide (CY, i.p.) treated mice (immunosuppressed animal model) assessed by CD4+/CD8+ ratio in peripheral blood mononuclear cells; assay type: functional
Procedure, shortened: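 Male C57BL/6J mice given cyclophosphamide 30 (mg/kg)/day ip for 5 consecutive days, then randomized and dosed iv for 7 consecutive days. PBMCs collected on day 8; ratio of CD3+CD4+ to CD3+CD8+ T cells measured by flow cytometry (CD4-FITC, PE anti-CD8 staining). n = 3.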

[2] = In vivo toxicity (500 mg/kg) is assessed as mass index in mice thymus cells; assay type: organism-based; settings: mouse
[3] = In vivo toxicity (100 mg/kg) is assessed as increase in mass index of mice spleen cells relative to control (56.4+/-11.5); assay type: organism-based; settings: mouse
[4] = In vivo toxicity (100 mg/kg) is assessed as increase in mass index of mice thymus cells relative to control (44.1+/-5.13); assay type: organism-based; settings: mouse
[5] = In vivo toxicity (500 mg/kg) is assessed as increase in mass index of mice spleen cells relative to control (56.4+/-11.5); assay type: organism-based; settings: mouse
[6] = In vivo toxicity (100 mg/kg) is assessed as mass index in mice spleen cells; assay type: organism-based; settings: mouse
[7] = In vivo toxicity (100 mg/kg) is assessed as mass index in mice thymus cells; assay type: organism-based; settings: mouse
[8] = In vivo toxicity (500 mg/kg) is assessed as mass index in mice spleen cells; assay type: organism-based; settings: mouse
P388 = assay: Increased inhibitory ratio against P388 mice tumor cells compared to control; assay type: functional, Mus musculus
Procedure, shortened: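 Thioglycollate-elicited peritoneal macrophages from C57BL/6J mice (harvested 3 days after ip TG) were coincubated with P388 leukemia cells and compound for 72 h. P388 with compound alone served as the toxicity control. Surviving tumor cells were read by MTT at 570 nm, reference 630 nm. The inhibitory ratio was taken versus control.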

[9] = Effect of compound (10e-6 mol/L) on secretion of Interleukin-2 treated with bone marrow-derived dendritic cells in absence of lipopolysaccharide; assay type: functional, Mus musculus
Procedure, shortened: (§1)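 BMDCs came from BALB/c bone marrow adherent cells grown with IL-4 and GM-CSF (10 ng/mL each); half the medium was renewed every other day. On day 5 cells were preincubated with compound for 30 min, then held ±LPS (1.0 μg/mL) for 48 h. Supernatant IL-2 and IL-12 (pg/mL) were measured by sandwich ELISA. Detection limits were 15.0 and 7.8 pg/mL.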

[10] = Effect of compound (10e-7 mol/L) on secretion of Interleukin-2 treated with bone marrow-derived dendritic cells in absence of lipopolysaccharide; assay type: functional, Mus musculus; procedure, shortened: as §1
[11] = Effect of compound (10e-8 mol/L) on secretion of Interleukin-2 treated with bone marrow-derived dendritic cells in absence of lipopolysaccharide; assay type: functional, Mus musculus; procedure, shortened: as §1
[12] = Effect of compound (10e-6 mol/L) on secretion of Interleukin-12 treated with bone marrow-derived dendritic cells in absence of lipopolysaccharide; assay type: functional, Mus musculus; procedure, shortened: as §1
[13] = Effect of compound (10e-6 mol/L) on secretion of Interleukin-2 treated with bone marrow-derived dendritic cells in presence of lipopolysaccharide; assay type: functional, Mus musculus; procedure, shortened: as §1
[14] = Effect of compound (10e-7 mol/L) on secretion of Interleukin-12 treated with bone marrow-derived dendritic cells in absence of lipopolysaccharide; assay type: functional, Mus musculus; procedure, shortened: as §1
[15] = Effect of compound (10e-7 mol/L) on secretion of Interleukin-2 treated with bone marrow-derived dendritic cells in presence of lipopolysaccharide; assay type: functional, Mus musculus; procedure, shortened: as §1
[16] = Effect of compound (10e-8 mol/L) on secretion of Interleukin-12 treated with bone marrow-derived dendritic cells in absence of lipopolysaccharide; assay type: functional, Mus musculus; procedure, shortened: as §1
[17] = Effect of compound (10e-8 mol/L) on secretion of Interleukin-2 treated with bone marrow-derived dendritic cells in presence of lipopolysaccharide; assay type: functional, Mus musculus; procedure, shortened: as §1
[18] = Effect of compound (10e-9 mol/L) on secretion of Interleukin-2 treated with bone marrow-derived dendritic cells in presence of lipopolysaccharide; assay type: functional, Mus musculus; procedure, shortened: as §1
[19] = Effect of compound (10e-6 mol/L) on secretion of Interleukin-12 treated with bone marrow-derived dendritic cells in presence of lipopolysaccharide; assay type: functional, Mus musculus; procedure, shortened: as §1
[20] = Effect of compound (10e-7 mol/L) on secretion of Interleukin-12 treated with bone marrow-derived dendritic cells in presence of lipopolysaccharide; assay type: functional, Mus musculus; procedure, shortened: as §1
[21] = Effect of compound (10e-8 mol/L) on secretion of Interleukin-12 treated with bone marrow-derived dendritic cells in presence of lipopolysaccharide; assay type: functional, Mus musculus; procedure, shortened: as §1
[22] = Effect of compound (10e-9 mol/L) on secretion of Interleukin-12 treated with bone marrow-derived dendritic cells in presence of lipopolysaccharide; assay type: functional, Mus musculus; procedure, shortened: as §1
P815 [23] = assay: In vitro stimulatory effect on specific release of allogenic CTL cytotoxicity on P815 cells mediated by BMDC in presence of LPS; assay type: functional, Mus musculus
Procedure, shortened: (§2)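 BALB/c (H-2d) BMDCs were pretreated with compound ±LPS for 24 h, then cocultured in quadruplicate with C57BL/6J (H-2b) splenocytes. Effectors harvested on day 6 were set to 5 × 10^5 cells and incubated with 1 × 10^4 P815 (H-2d) targets for 5 h. LDH release was read at OD450. Specific release = (E−S)/(M−S)×100; maximum release used 1% Triton X-100.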

Mus musculus [24] = assay: Effect (0.5 mg/kg/day*7 days, i.v.) on cyclophosphamide (CY, i.p.) treated mice (immunosuppressed animal model) assessed by CD4+/CD8+ ratio in peripheral blood mononuclear cells; assay type: functional
Mus musculus [25] = assay: Effect (2.0 mg/kg/day*7 days, i.v.) on cyclophosphamide (CY, i.p.) treated mice (immunosuppressed animal model) assessed by CD4+/CD8+ ratio in peripheral blood mononuclear cells; assay type: functional
P815 [26] = assay: In vitro stimulatory effect on increased rate of allogenic CTL cytotoxicity on P815 cells mediated by BMDC in presence of LPS; assay type: functional, Mus musculus; procedure, shortened: as §2
Mus musculus [27] = species: Mus musculus; assay: Effect of compound (10e-6 mol/L) on rate of proliferation of murine splenocytes in absence of concanavalin A compared to control; assay type: functional
Procedure, shortened: (§3)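 Normal murine splenocytes were exposed to compound with or without concanavalin A (2 μg/mL) for 72 h. Proliferation was read by MTT as OD570. Increased rate (%) was taken versus the matching control without or with ConA. Mean ± SD.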

Mus musculus [28] = species: Mus musculus; assay: Effect of compound (10e-7 mol/L) on rate of proliferation of murine splenocytes in absence of concanavalin A compared to control; assay type: functional; procedure, shortened: as §3
Mus musculus [29] = species: Mus musculus; assay: Effect of compound (10e-8 mol/L) on rate of proliferation of murine splenocytes in absence of concanavalin A compared to control; assay type: functional; procedure, shortened: as §3
Mus musculus [30] = species: Mus musculus; assay: Effect of compound (10e-9 mol/L) on rate of proliferation of murine splenocytes in absence of concanavalin A compared to control; assay type: functional; procedure, shortened: as §3
Mus musculus [31] = species: Mus musculus; assay: Effect of compound (10e-6 mol/L) on rate of proliferation of murine splenocytes in presence of concanavalin A compared to control; assay type: functional; procedure, shortened: as §3
Mus musculus [32] = species: Mus musculus; assay: Effect of compound (10e-7 mol/L) on rate of proliferation of murine splenocytes in presence of concanavalin A compared to control; assay type: functional; procedure, shortened: as §3
Mus musculus [33] = species: Mus musculus; assay: Effect of compound (10e-8 mol/L) on rate of proliferation of murine splenocytes in presence of concanavalin A compared to control; assay type: functional; procedure, shortened: as §3
Mus musculus [34] = species: Mus musculus; assay: Effect of compound (10e-9 mol/L) on rate of proliferation of murine splenocytes in presence of concanavalin A compared to control; assay type: functional; procedure, shortened: as §3
P815 [35] = assay: In vitro stimulatory effect on specific release of allogenic CTL cytotoxicity on P815 cells mediated by BMDC in absence of LPS; assay type: functional, Mus musculus; procedure, shortened: as §2
P815 [36] = assay: In vitro stimulatory effect on increased rate of allogenic CTL cytotoxicity on P815 cells mediated by BMDC in absence of LPS; assay type: functional, Mus musculus; procedure, shortened: as §2

O=P1(N(CCCl)CCCl)NCCCO1 (stereo not drawn) [CYCLOPHOSPHAMIDE ANHYDROUS]
Ratio (Mus musculus [1]): 2.4

CC(=O)N[C@H]1[C@@H](OCc2ccccc2)O[C@H](CO)[C@@H](O)[C@@H]1O[C@H](C)C(=O)N[C@@H](C)C(=O)N[C@H](CCC(=O)N[C@@H](CCCCNC(=O)/C=C/c1cccc([N+](=O)[O-])c1)C(N)=O)C(N)=O
Mass index [2]: 43.5 mg/10g body weight
Mass index [3]: 6%
Mass index [4]: -1.4% and -2.8%
Mass index [5]: 53%
Mass index [6]: 59.9 mg/10g body weight
Mass index [7]: 42.8 mg/10g body weight
Mass index [8]: 86.1 mg/10g body weight
IR (P388): 71%
Activity [9]: 103 pg/mL
Activity [10]: 76 pg/mL
Activity [11]: 60 pg/mL
Activity [12]: 918 pg/mL
Activity [13]: 132 pg/mL
Activity [14]: 786 pg/mL
Activity [15]: 117 pg/mL
Activity [16]: 725 pg/mL
Activity [17]: 107 pg/mL
Activity [18]: 94.8 pg/mL
Activity [19]: 988 pg/mL
Activity [20]: 838 pg/mL
Activity [21]: 819 pg/mL
Activity [22]: 800 pg/mL
Release (P815 [23]): 35.7% and 31.3% and 28.5% and 23.8%
Ratio (Mus musculus [1]): 4.47
Ratio (Mus musculus [24]): 3.18
Ratio (Mus musculus [25]): 4.14
Increase (P815 [26]): 82% and 49% and 28%
Increase (Mus musculus [27]): 191%
Increase (Mus musculus [28]): 75%
Increase (Mus musculus [29]): 27.3%
Increase (Mus musculus [30]): 5.41%
Increase (Mus musculus [31]): 82%
Increase (Mus musculus [32]): 38%
Increase (Mus musculus [33]): 15%
Increase (Mus musculus [34]): 7.8%

CCCCCCCCCCCCCCCCCC(=O)NCCCC[C@H](NC(=O)CC[C@@H](NC(=O)[C@H](C)NC(=O)[C@@H](C)O[C@H]1[C@H](O)[C@@H](CO)OC(O)[C@@H]1NC(C)=O)C(N)=O)C(=O)O (stereo partly drawn) [ROMURTIDE]
IR (P388): 45%
Release (P815 [35]): 31.7%
Release (P815 [23]): 30.7%
Increase (P815 [36]): 187%
Increase (P815 [26]): 45%
Increase (Mus musculus [27]): 122%
Increase (Mus musculus [31]): 67%
